Where a SMILES comes first, the peptide text is derived from it. Bridges are numbered along the chain shown (N, C = ends).
Assays:
[1] = target: Neuronal acetylcholine receptor subunit alpha-7 (Homo sapiens, UniProt P36544); assay: Inhibition of human alpha7 nAChR expressed in Xenopus laevis oocytes assessed as inhibition of acetylcholine-induced current response at 10 uM by two-electrode voltage-clamp method relative to control; assay type: cell-based; settings: Oocyte
How it was run: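 Stage IV–V X. laevis oocytes expressing equal-ratio cRNAs of α2β4, α3β4, α4β4 or α7 subunits; TEVC 1–5 days after injection. ACh 300 μM, 1 s at 60 s intervals. 10 μM peptide as 5 min static bath, normalized to ACh response after 5 min bath of control saline; mean ± SD, n = 4.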

[2] = target: Neuronal acetylcholine receptor; alpha4/beta2 (Homo sapiens, UniProt P17787+P43681); assay: Inhibition of human alpha4beta2 nAChR expressed in Xenopus laevis oocytes assessed as inhibition of acetylcholine-induced current response at 10 uM by two-electrode voltage-clamp method relative to control; assay type: cell-based; settings: Oocyte
How it was run: (§1)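 Oocytes (stage IV–V) injected with equal-ratio cRNAs of cloned subunits; TEVC 1–5 days post-injection. ACh 100 μM for β2-containing and α9α10 subtypes, 1 s pulses every 60 s. Peptide 10 μM in 5 min static bath; response normalized to ACh response after 5 min control-saline bath; mean ± SD, n = 4.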

[3] = target: Nicotinic acetylcholine receptor alpha9/alpha10 (Rattus norvegicus) (UniProt P43144+Q9JLB5); assay: Inhibition of rat alpha9alpha10 nAChR expressed in Xenopus laevis oocytes assessed as inhibition of acetylcholine-induced current response at 10 uM by two-electrode voltage-clamp method relative to control; assay type: cell-based; settings: Oocyte; how it was run: as §1
[4] = target: Neuronal acetylcholine receptor subunit alpha-7 (Rattus norvegicus, UniProt Q05941); assay type: cell-based, Oocyte
Rattus norvegicus = species on record: Rattus norvegicus; assay: Selectivity ratio of IC50 for rat alpha3beta4 nAChR to IC50 for rat alpha6/alpha3beta4 nAChR
How it was run: (§2)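 Ratio of each subtype's IC50, from TEVC inhibition of ACh-evoked currents in X. laevis oocytes, to the IC50 at the same species' α6/α3β4 nAChR; IC50 values with 95% CI, n = number of oocytes.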

Homo sapiens [5] = species on record: Homo sapiens; assay: Selectivity ratio of IC50 for human alpha6/alpha3beta2beta3 nAChR to IC50 for human alpha6/alpha3beta4 nAChR; how it was run: as §2
Homo sapiens [6] = species on record: Homo sapiens; assay: Selectivity ratio of IC50 for human alpha3beta2 nAChR to IC50 for human alpha6/alpha3beta4 nAChR; how it was run: as §2
[7] = target: Neuronal acetylcholine receptor; alpha2/beta2 (Homo sapiens, UniProt P17787+Q15822); assay: Inhibition of human alpha2beta2 nAChR expressed in Xenopus laevis oocytes assessed as inhibition of acetylcholine-induced current response at 10 uM by two-electrode voltage-clamp method relative to control; assay type: cell-based; settings: Oocyte; how it was run: as §1
[8] = target: Neuronal acetylcholine receptor; alpha2/beta2 (Rattus norvegicus, UniProt P12389+P12390); assay: Inhibition of rat alpha2beta2 nAChR expressed in Xenopus laevis oocytes assessed as inhibition of acetylcholine-induced current response by two-electrode voltage-clamp method; assay type: cell-based, Oocyte
How it was run: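 Two-electrode voltage clamp of stage IV–V oocytes 1–5 days after equal-ratio cRNA injection; ACh 100 μM (β2-containing subtypes, α9α10), 1 s every 60 s in frog saline. Peptide perfused up to 1 μM, responses normalized to mean of three control responses; above 1 μM, 5 min static bath. IC50 with 95% CI; n = oocytes.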

Sequence of Neuronal acetylcholine receptor subunit alpha-7 (Rattus norvegicus, UniProt Q05941) (Q05941 whole entry): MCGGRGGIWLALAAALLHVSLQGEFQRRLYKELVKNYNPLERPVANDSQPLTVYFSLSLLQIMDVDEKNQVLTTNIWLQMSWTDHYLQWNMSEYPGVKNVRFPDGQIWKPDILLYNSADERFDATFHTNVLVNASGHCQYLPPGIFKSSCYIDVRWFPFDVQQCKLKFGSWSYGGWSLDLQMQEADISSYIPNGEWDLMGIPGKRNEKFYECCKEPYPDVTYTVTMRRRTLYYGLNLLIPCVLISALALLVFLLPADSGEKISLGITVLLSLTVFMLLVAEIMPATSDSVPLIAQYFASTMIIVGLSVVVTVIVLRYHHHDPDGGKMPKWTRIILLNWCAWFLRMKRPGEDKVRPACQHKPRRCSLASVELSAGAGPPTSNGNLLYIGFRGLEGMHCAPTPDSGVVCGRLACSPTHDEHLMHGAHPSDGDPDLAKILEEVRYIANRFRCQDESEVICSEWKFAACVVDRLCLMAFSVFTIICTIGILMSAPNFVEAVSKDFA
Sequence of Neuronal acetylcholine receptor; alpha2/beta2 (Rattus norvegicus, UniProt P12389+P12390) (P12389 whole entry, the tested form may be a part): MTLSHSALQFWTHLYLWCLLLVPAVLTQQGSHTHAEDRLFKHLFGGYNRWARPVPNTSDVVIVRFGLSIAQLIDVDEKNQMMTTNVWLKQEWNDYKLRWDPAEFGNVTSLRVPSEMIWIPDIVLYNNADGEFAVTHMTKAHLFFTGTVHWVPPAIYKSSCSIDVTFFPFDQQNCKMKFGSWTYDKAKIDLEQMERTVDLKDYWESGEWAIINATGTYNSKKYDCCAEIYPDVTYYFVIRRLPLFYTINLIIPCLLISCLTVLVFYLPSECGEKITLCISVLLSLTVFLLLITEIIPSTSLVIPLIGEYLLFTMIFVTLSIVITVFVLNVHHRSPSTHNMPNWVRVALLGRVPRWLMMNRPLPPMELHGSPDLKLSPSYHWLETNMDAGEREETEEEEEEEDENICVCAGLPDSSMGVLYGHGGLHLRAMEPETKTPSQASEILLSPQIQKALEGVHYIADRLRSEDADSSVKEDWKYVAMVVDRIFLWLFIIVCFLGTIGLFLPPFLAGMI
Sequence of Neuronal acetylcholine receptor; alpha2/beta2 (Rattus norvegicus, UniProt P12389+P12390) (P12390 whole entry, the tested form may be a part): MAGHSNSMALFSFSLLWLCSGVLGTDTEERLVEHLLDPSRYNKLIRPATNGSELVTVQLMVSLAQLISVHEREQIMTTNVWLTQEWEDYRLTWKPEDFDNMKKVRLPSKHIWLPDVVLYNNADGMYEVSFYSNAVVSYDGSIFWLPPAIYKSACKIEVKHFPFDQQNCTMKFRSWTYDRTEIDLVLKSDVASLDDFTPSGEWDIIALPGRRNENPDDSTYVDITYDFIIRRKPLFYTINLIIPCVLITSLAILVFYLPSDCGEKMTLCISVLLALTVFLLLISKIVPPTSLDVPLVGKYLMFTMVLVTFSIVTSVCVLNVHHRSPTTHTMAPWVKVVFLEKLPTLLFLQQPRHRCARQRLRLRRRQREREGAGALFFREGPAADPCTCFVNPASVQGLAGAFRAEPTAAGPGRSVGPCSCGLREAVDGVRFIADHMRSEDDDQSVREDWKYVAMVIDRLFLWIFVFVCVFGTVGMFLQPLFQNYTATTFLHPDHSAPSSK
Sequence of Neuronal acetylcholine receptor subunit alpha-7 (Homo sapiens, UniProt P36544) (P36544 whole entry): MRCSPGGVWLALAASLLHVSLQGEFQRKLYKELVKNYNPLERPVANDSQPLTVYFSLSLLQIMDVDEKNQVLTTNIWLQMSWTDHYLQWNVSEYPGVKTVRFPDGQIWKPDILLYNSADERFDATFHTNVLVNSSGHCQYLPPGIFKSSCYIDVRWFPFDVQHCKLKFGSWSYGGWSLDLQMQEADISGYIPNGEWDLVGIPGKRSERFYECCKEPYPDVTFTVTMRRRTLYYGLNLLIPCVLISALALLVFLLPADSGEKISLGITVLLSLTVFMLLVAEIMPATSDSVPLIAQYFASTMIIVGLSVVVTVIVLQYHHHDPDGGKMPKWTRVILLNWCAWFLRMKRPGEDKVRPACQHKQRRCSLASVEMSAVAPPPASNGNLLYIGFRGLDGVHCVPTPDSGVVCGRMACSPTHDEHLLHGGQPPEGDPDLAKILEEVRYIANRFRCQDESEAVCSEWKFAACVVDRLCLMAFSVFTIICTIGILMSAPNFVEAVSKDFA

Q: For `CC[C@H](C)[C@@H]1NC(=O)[C@H](CCC(=O)O)NC(=O)[C@@H]2CCCN2C(=O)[C@H](Cc2cnc[nH]2)NC(=O)[C@H](CC(N)=O)NC(=O)[C@H](C(C)C)NC(=O)[C@H](CC(N)=O)NC(=O)[C@@H]2CSSC[C@H](NC(=O)CN)C(=O)N[C@@H](CSSC[C@@H](C(N)=O)NC1=O)C(=O)N[C@@H](CO)C(=O)N[C@@H](Cc1cnc[nH]1)C(=O)N1CCC[C@H]1C(=O)N[C@@H](C(C)C)C(=O)N2` (H-GCCSHPVCNVNHPEIC-NH2; disulfide 2-8, 3-16), which inhibition [1] is on record?
A: 89%

Q: What about the inhibition [2] of the same compound?
A: 91%

Q: And the inhibition [3]?
A: 69%

Q: And the IC50 [4]?
A: > 10 µM

Q: And the Ratio IC50 (Rattus norvegicus)?
A: 489

Q: What about the Ratio IC50 (Homo sapiens [5]) of the same compound?
A: 675

Q: And the Ratio IC50 (Homo sapiens [6])?
A: > 50000

Q: And the inhibition [7]?
A: 95%

Q: What about the IC50 [8] of the same compound?
A: > 10 µM
